From ChEMBL document CHEMBL1629668, “Activity of anidulafungin in a murine model of Candida krusei infection: evaluation of mortality and disease burden by quantitative tissue cultures and measurement of serum (1,3)-beta-D-glucan levels” (2009)
Values after ≈ are worked out from the molar mass of the structure shown. Active and inactive are the calls of the source. Numbered stars: 1 amine (or outer) side, 2 acyl side, 3 side chain; on linkers, the order of the positions; unused ones are H or OH. Bridge positions count the residues as written; N and C are the ends. Square brackets hold non-standard residues; d marks the D form. Peptide text beside a SMILES is read from it. * marks the point of attachment. pTerphenylCO(4''-OnC5H11) = CCCCCOc1ccc(-c2ccc(-c3ccc(C(=O)*)cc3)cc2)cc1; Orn(4R-OH,5R-OH) = O=C([C@H](C[C@@H](O)[C@@H](O)N[*:3])N[*:1])[*:2]; hTyr(3S-OH,4S-OH) = N[C@H](C(=O)O)[C@H](O)[C@@H](O)c1ccc(O)cc1; Pro(3S-OH,4S-Me) = C[C@H]1CN[C@H](C(=O)O)[C@H]1O; Hyp = O=C(O)[C@@H]1C[C@@H](O)CN1

Tests used:
[1] = test system: Pichia kudriavzevii; assay: Antimicrobial activity against Candida krusei LMR 39-14 by M27-A3 microdilution method; assay type: functional
[2] = test system: Pichia kudriavzevii; assay: Antimicrobial activity against Candida krusei LMR 39-14 infected in immunosuppressed CF-1 mouse assessed as decrease in kidney bacterial burden at 40 mg/kg, ip administered once daily for 5 days measured after 5 days (Rvb= 6.66); assay type: functional; details: route intraperitoneal
[3] = test system: Pichia kudriavzevii; assay: Antimicrobial activity against Candida krusei LMR 39-14 infected in immunosuppressed CF-1 mouse assessed as serum 1,3-beta-D-glucan level at 40 mg/kg, ip administered once daily for 5 days measured after 10 days (Rvb= 5.22); assay type: functional; details: route intraperitoneal
Method in brief: (§1)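 Serum (1,3)-β-D-glucan in immunosuppressed CF-1 mice (5-FU 200 mg/kg i.p. day −3, dexamethasone 4 mg/kg s.c. day 0) infected i.v. with 1.3×10^7 to 1.5×10^7 CFU. Mice dosed i.p. q24h for 5 days with saline placebo. Blood taken from five mice per group on day 5 or 10 post-inoculation and assayed with the Fungitell kit (threshold 31 pg/ml). Groups compared by Kruskal-Wallis; duplicate runs pooled.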

[4] = test system: Pichia kudriavzevii; assay: Antimicrobial activity against Candida krusei LMR 39-14 infected in immunosuppressed CF-1 mouse assessed as serum 1,3-beta-D-glucan level at 40 mg/kg, ip administered once daily for 5 days measured after 5 days (Rvb= 6.66); assay type: functional; details: route intraperitoneal; method in brief: as §1
[5] = test system: Pichia kudriavzevii; assay: Antimicrobial activity against Candida krusei LMR 39-14 infected in immunosuppressed CF-1 mouse assessed as decrease in kidney […] burden at 40 mg/kg, ip administered once daily for 5 days measured after 10 days (Rvb= 5.22); assay type: functional; details: route intraperitoneal
[6] = test system: Pichia kudriavzevii; assay: Antimicrobial activity against Candida krusei LMR 39-14 infected in immunosuppressed CF-1 mouse assessed as increased survival of mouse at 40 mg/kg, ip administered once daily for 5 days relative to control; assay type: functional, organism-based; parameters: dose 40 mg/kg
Method in brief: (§2)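 Same immunosuppressed CF-1 model: 5-FU 200 mg/kg i.p. on day −3, dexamethasone 4 mg/kg s.c. on day 0, i.v. tail inoculation of 1.3×10^7 to 1.5×10^7 CFU. Treatment i.p. q24h for 5 days with saline placebo. Fifteen mice per group observed for survival; run in duplicate with data pooled; Kaplan-Meier estimates compared by log-rank test.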

[7] = test system: Pichia kudriavzevii; assay: Antimicrobial activity against Candida krusei LMR 39-14 infected in immunosuppressed CF-1 mouse assessed as serum 1,3-beta-D-glucan level at 1 mg/kg, ip administered once daily for 5 days measured after 5 days (Rvb= 6.66); assay type: functional; details: route intraperitoneal
[8] = test system: Pichia kudriavzevii; assay: Antimicrobial activity against Candida krusei LMR 39-14 infected in immunosuppressed CF-1 mouse assessed as increased survival of mouse at 1 mg/kg, ip administered once daily for 5 days relative to control; assay type: functional, organism-based; parameters: dose 1 mg/kg
Method in brief: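 Immunosuppression used 5-FU 200 mg/kg i.p. on day −3 and dexamethasone 4 mg/kg s.c. on day 0. C. krusei bloodstream isolate was given IV via tail vein at 1.3×10^7 to 1.5×10^7 CFU. Drug i.p. q24h for 5 days, saline placebo. Fifteen mice/group per run followed for survival; experiment in duplicate, pooled. Kaplan-Meier estimates compared by log-rank test.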

[9] = test system: Pichia kudriavzevii; assay: Antimicrobial activity against Candida krusei LMR 39-14 infected in immunosuppressed CF-1 mouse assessed as decrease in kidney bacterial burden at 1 mg/kg, ip administered once daily for 5 days measured after 5 days (Rvb= 6.66); assay type: functional; details: route intraperitoneal
Method in brief: (§3)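 C. krusei clinical bloodstream isolate given IV by tail vein at 1.3×10^7 to 1.5×10^7 CFU/mouse, with inoculum confirmed by plating. Mice immunosuppressed with 5-FU 200 mg/kg i.p. 3 days before and dexamethasone 4 mg/kg s.c. on the day of infection. Treatment i.p. q24h for 5 days. Five mice/group killed day 5 or day 10. Both kidneys homogenized and plated on Sabouraud agar for 48 h; log10 CFU/g; detection limit 40 CFU/g; ANOVA; duplicate runs pooled.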

[10] = test system: Pichia kudriavzevii; assay: Antimicrobial activity against Candida krusei LMR 39-14 infected in immunosuppressed CF-1 mouse assessed as serum 1,3-beta-D-glucan level at 1 mg/kg, ip administered once daily for 5 days measured after 10 days (Rvb= 5.22); assay type: functional; details: route intraperitoneal
[11] = test system: Pichia kudriavzevii; assay: Antimicrobial activity against Candida krusei LMR 39-14 infected in immunosuppressed CF-1 mouse assessed as decrease in kidney bacterial burden at 1 mg/kg, ip administered once daily for 5 days measured after 10 days (Rvb= 5.22); assay type: functional; details: route intraperitoneal; method in brief: as §3
[12] = test system: Pichia kudriavzevii; assay: Antimicrobial activity against Candida krusei LMR 39-14 infected in immunosuppressed CF-1 mouse assessed as decrease in kidney bacterial burden at 10 mg/kg, ip administered once daily for 5 days measured after 5 days (Rvb= 6.66); assay type: functional; details: route intraperitoneal
[13] = test system: Pichia kudriavzevii; assay: Antimicrobial activity against Candida krusei LMR 39-14 infected in immunosuppressed CF-1 mouse assessed as increased survival of mouse at 10 mg/kg, ip administered once daily for 5 days relative to control; assay type: functional, organism-based; parameters: dose 10 mg/kg; method in brief: as §2
[14] = test system: Pichia kudriavzevii; assay: Antimicrobial activity against Candida krusei LMR 39-14 infected in immunosuppressed CF-1 mouse assessed as serum 1,3-beta-D-glucan level at 10 mg/kg, ip administered once daily for 5 days measured after 10 days (Rvb= 5.22); assay type: functional; details: route intraperitoneal; method in brief: as §1
[15] = test system: Pichia kudriavzevii; assay: Antimicrobial activity against Candida krusei LMR 39-14 infected in immunosuppressed CF-1 mouse assessed as serum 1,3-beta-D-glucan level at 20 mg/kg, ip administered once daily for 5 days measured after 5 days (Rvb= 5.22); assay type: functional; details: route intraperitoneal; method in brief: as §1
[16] = test system: Pichia kudriavzevii; assay: Antimicrobial activity against Candida krusei LMR 39-14 infected in immunosuppressed CF-1 mouse assessed as decrease in kidney bacterial burden at 20 mg/kg, ip administered once daily for 5 days measured after 5 days (Rvb= 5.22); assay type: functional; details: route intraperitoneal
[17] = test system: Pichia kudriavzevii; assay: Antimicrobial activity against Candida krusei LMR 39-14 infected in immunosuppressed CF-1 mouse assessed as increased survival of mouse at 20 mg/kg, ip administered once daily for 5 days relative to control; assay type: functional, organism-based; parameters: dose 20 mg/kg; method in brief: as §2
[18] = test system: Pichia kudriavzevii; assay: Antimicrobial activity against Candida krusei by […]; assay type: functional
[19] = test system: Pichia kudriavzevii; assay: Antimicrobial activity against Candida krusei LMR 39-14 infected in immunosuppressed CF-1 mouse assessed as decrease in kidney bacterial burden at 10 mg/kg, ip administered once daily for 5 days measured after 10 days (Rvb= 5.22); assay type: functional; details: route intraperitoneal
[20] = test system: Pichia kudriavzevii; assay: Antimicrobial activity against Candida krusei LMR 39-14 infected in immunosuppressed CF-1 mouse assessed as serum 1,3-beta-D-glucan level at 20 mg/kg, ip administered once daily for 5 days measured after 10 days (Rvb= 5.22); assay type: functional; details: route intraperitoneal; method in brief: as §1
[21] = test system: Pichia kudriavzevii; assay: Antimicrobial activity against Candida krusei LMR 39-14 infected in immunosuppressed CF-1 mouse assessed as decrease in kidney bacterial burden at 20 mg/kg, ip administered once daily for 5 days measured after 10 days (Rvb= 5.22); assay type: functional; details: route intraperitoneal
[22] = test system: Pichia kudriavzevii; assay: Antimicrobial activity against Candida krusei LMR 39-14 infected in immunosuppressed CF-1 mouse assessed as serum 1,3-beta-D-glucan level at 10 mg/kg, ip administered once daily for 5 days measured after 5 days (Rvb= 6.66); assay type: functional; details: route intraperitoneal; method in brief: as §1

OC(Cn1cncn1)(Cn1cncn1)c1ccc(F)cc1F [FLUCONAZOLE]
MIC [1]: > 64 µg/mL
log10CFU/g [2]: 7.01
Activity [3]: 1292 pg/mL
Activity [4]: 2714 pg/mL
log10CFU/g [5]: 4.77
Activity [6]: Active

C[C@@H]1[C@H](O)[C@@H](C)/C=C/C=C/C=C/C=C/C=C/C=C/C=C/[C@H](O[C@@H]2O[C@H](C)[C@@H](O)[C@H](N)[C@@H]2O)C[C@@H]2O[C@](O)(C[C@@H](O)C[C@@H](O)[C@H](O)CC[C@@H](O)C[C@@H](O)CC(=O)O[C@H]1C)C[C@H](O)[C@H]2C(=O)O [AMPHOTERICIN B]
Activity [7]: 2559 pg/mL
Activity [8]: Active
log10CFU/g [9]: 5.95
Activity [10]: 1742 pg/mL
log10CFU/g [11]: 4.96

CCCCCOc1ccc(-c2ccc(-c3ccc(C(=O)N[C@H]4C[C@@H](O)[C@@H](O)NC(=O)[C@@H]5[C@@H](O)[C@@H](C)CN5C(=O)[C@H]([C@@H](C)O)NC(=O)[C@H]([C@H](O)[C@@H](O)c5ccc(O)cc5)NC(=O)[C@@H]5C[C@@H](O)CN5C(=O)[C@H]([C@@H](C)O)NC4=O)cc3)cc2)cc1 [ANIDULAFUNGIN] ({pTerphenylCO(4''-OnC5H11)}-[Orn(4R-OH,5R-OH)]T[Hyp][hTyr(3S-OH,4S-OH)]T[Pro(3S-OH,4S-Me)]; lactam 1-C)
log10CFU/g [12]: 4.06
MIC [1]: 0.06 µg/mL (≈ 0.0526 µM)
Activity [13]: Active
Activity [14]: 624 pg/mL
Activity [15]: 351 pg/mL
log10CFU/g [16]: 3.97
Activity [17]: Active
MIC90 [18]: 0.06 µg/mL (≈ 0.0526 µM)
log10CFU/g [19]: 0.96
Activity [20]: 693 pg/mL
log10CFU/g [21]: 1.59
Activity [22]: 256 pg/mL
